Source: PubChem
Apaf1 inhib – inhibitors of human Apaf-1 apoptosome | O14727 | reconstituted apoptosome caspase-3 activity, DEVD-Rh110 fluorescence | inhibition, % at 20 µM | hit rate 0.71% among 330,000; active means inhibition of at least 40% at 20 µM
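System – cell-free apoptosome with Apaf-1, procaspase-3 and caspase-9 · Buffer or medium – pH 7.5 Hepes buffer with CHAPS, BSA, DTT · Also added – cytochrome c with DEVD-Rh110 · Times – 30 min compound preincubation, 50 min activation, room temperature · Technique – Rh110 fluorescence intensity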
TDP2 absorb – blocks human TDP2 phosphodiesterase activity; hit rate 0.34% among 370,000; recombinant TDP2, T5PNP hydrolysis, p-nitrophenol absorbance 415 nm; AID 720702; inhibition, % at 12.8 µM;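 active means inhibition above the mean of all tested compounds plus 3 SD, set per campaign, cut at about 25% in these data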
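test system = human TDP2 enzyme | input = TDP2 enzyme at 120 nM final | medium = 50 mM Tris-HCl pH 7.5 with Mg2+, KCl, DTT, BSA | also added = T5PNP substrate, 5 mM | times = 2 h at 37 °C | technique = epi absorbance | benchmarks = high control without enzyme, low control DMSO plus TDP2 | replication = each compound tested once, singlicate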
GSTO1 inh – GSTO1 inhibition, counter-screen for RBBP9 inhibitors. P78417. recombinant GSTO1, activity-based probe fluorescence polarization. inhibition, % at 5.96 µM. hit rate 1.1% among 300,000. AID 1974;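 active means inhibition above the campaign mean inhibition plus 3 SD, cut at about 35% in these data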
Target sequence (P78417 whole entry, looked up): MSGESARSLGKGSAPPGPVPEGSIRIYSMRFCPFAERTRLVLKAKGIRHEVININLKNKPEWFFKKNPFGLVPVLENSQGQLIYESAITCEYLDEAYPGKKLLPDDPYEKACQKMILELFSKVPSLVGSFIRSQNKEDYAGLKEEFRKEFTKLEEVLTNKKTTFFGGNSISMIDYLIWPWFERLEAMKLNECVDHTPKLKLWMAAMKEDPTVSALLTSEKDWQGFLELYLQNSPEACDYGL
CTSL1 counter – counter-screen for PFM18AAP inhibitors: inhibitors of F. hepatica cathepsin L1; recombinant F. hepatica cathepsin L1, Z-Leu-Arg-MCA fluorescence; inhibition, % at 5.96 µM; hit rate 0.49% among 300,000; AID 1906;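 active means inhibition above the mean of all tested compounds plus 3 SD, set per screening campaign, cut at about 17% in these data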
PAD4 inh – inhibitors of human PAD4; recombinant PAD4, RCA probe fluorescence polarization; inhibition, % at 6.36 µM; hit rate 0.41% among 330,000;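 active means percent inhibition above a cutoff equal to the mean of all tested compounds plus 3 SD, cut at about 15% in these data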
PAD4 FP conf – PAD4 (human) inhibition, confirmed. shares compounds with PAD4 inh. recombinant PAD4, RCA probe fluorescence polarization. inhibition, % at 6.36 µM. hit rate 28% among 1,200. AID 488796;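 active means mean inhibition across replicates above the hit cutoff set by the earlier primary screen, cut at about 15% in these data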;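 further: inhibitors block active-site labeling by the probe so polarization falls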
Hits are given with their value; - = inactive; . = not tested or not shown. Hits are enriched below; roughly 1.8% of the tested compounds scored in any of these assays.

SMILES | Apaf1 inhib | TDP2 absorb | GSTO1 inh | CTSL1 counter | PAD4 inh | PAD4 FP conf
Cn1c(-c2ccccc2)cnc1SCC(=O)N1CCCc2ccccc21 | - | - | - | - | - | .
O=[N+]([O-])c1cnc(N2CCCCC2)c([N+](=O)[O-])c1 | - | - | - | - | 40.7 | -
COc1ccc(NC(=O)CCCNC(=O)Cn2cnc3sc4c(c3c2=O)CCCC4)c(OC)c1 | - | - | - | - | 35.1 | -
C[C@@H](O[Si](c1ccccc1)(c1ccccc1)C(C)(C)C)[C@@H]1NC(=O)[C@@H]2C[C@]3(Br)c4ccccc4N(S(=O)(=O)c4ccccc4)[C@@H]3N2C1=O | . | - | . | . | . | .
O=C1CC(N2CCCC2)=NC(=O)N1c1ccc(Br)cc1 | . | - | . | . | . | .
COc1ccc2c(c1)oc(=O)c1ccccc12 | - | - | - | - | 15.1 | 22.6
N#Cc1nc(N2CCCCC2)nc(N2CCOCC2)n1 | - | - | - | 75.9 | 18.5 | 23.8
O=C(NCc1ccccc1)[C@@H]1CCCN1C(=O)[C@H]1CCCN1C(=O)N1CCCCC1 | . | - | . | . | . | .
CC(C)CNC(=O)CSc1nc2scc(-c3ccccc3)c2c(=O)[nH]1 | - | - | - | - | - | .
Cc1noc(C)c1S(=O)(=O)N(C)C[C@H]1Oc2c(NS(=O)(=O)c3cn(C)cn3)cccc2C(=O)N([C@H](C)CO)C[C@@H]1C | - | - | . | . | 37.1 | -
COC(=O)C1=C(C)N(Cc2ccc(Cl)cc2)C(=S)NC1c1ccc(Cl)cc1 (stereo not given) | . | - | . | . | . | .
Cc1cc(O)ccc1N=Cc1c(C(F)(F)F)[nH][nH]c1=O | - | - | 94.1 | - | 97.6 | -
COC(=O)c1cc(NC(=O)CC2C(=O)NCCN2C(=O)c2ccccc2)cc(C(=O)OC)c1 (stereo not given) | - | - | - | - | 16.1 | -
CCCCc1ccc(-c2c(C#N)c(N)nc3c2CCCC3)s1 | - | - | - | - | 36.0 | -
CCOCCCNC(=S)N(CCO)Cc1cc2cc3c(cc2[nH]c1=O)OCCO3 | - | - | - | - | 23.1 | -
COC(=O)CN1C(=O)N/C(=C/c2ccc(C)o2)C1=O | - | - | - | - | 16.4 | -
CC(C)C[C@H](NC(=O)OC(C)(C)C)c1nnc(SCc2cccc(F)c2)o1 | - | - | - | - | - | .
COc1ccc(N=C2S/C(=C\c3cc(C)n(C)c3C)C(=O)N2C)cc1 | - | - | - | - | - | .
COCCCN1C(=O)[C@H](CC(=O)NCCc2ccccc2OC)[C@]2(C(=O)OC)CCCCC=C12 | . | - | . | . | . | .
O=C(Nc1ccccc1C(F)(F)F)O[C@@H]1CC[C@@]23CCCN2C(=O)CCC[C@H]3C1 | . | - | . | . | . | .
C[C@@H]1[C@@H](c2ccccc2)OC(O)([C@H](Cc2ccccc2)NC(=O)OC(C)(C)C)CN1C (stereo not given in full) | . | - | . | . | . | .
COc1cc(C(C)=O)ccc1OCC(O)CN1CCN(c2ccccc2)CC1 (stereo not given) | - | - | - | - | - | .
O=C1N/C(=C/c2ccc(N3CCOCC3)o2)C(=O)N1c1ccccc1 | . | - | - | - | 119.3 | -
COc1ccccc1/C=N/Nc1nncc2ccccc12 | - | - | - | - | - | .
Cc1cc2cc(CN3C(=O)c4ccccc4C3=O)ccc2n1C | - | - | - | - | 15.6 | -
SMILES | Apaf1 inhib | TDP2 absorb | GSTO1 inh | CTSL1 counter | PAD4 inh | PAD4 FP conf
C#CCOCCOCCOCCNc1nc(N2CCN(C(=O)CCCCCCCCCCNC(=O)Cn3cc(C[C@@H](C)O)nn3)CC2)nc(N2CCN(C(=O)CCCCCCCCCCNC(=O)Cn3cc(C[C@@H](C)O)nn3)CC2)n1 | - | - | - | - | - | .
O=c1c2ccccc2sn1-c1ccc(F)cc1 | - | - | . | . | 41.6 | 28.9
COc1ccc(CN2C(=O)c3ccccc3C2=O)cc1C(=O)O | - | - | - | - | - | .
Cc1cc2cc(CNC(=O)COc3ccccc3)ccc2n1C | - | - | - | - | 32.5 | -
N/C(=N\OS(=O)(=O)c1ccc2ccccc2c1)c1cccnc1 | - | - | - | - | - | .
COC(=O)c1cccc(-n2sc3ccccc3c2=O)c1 | - | - | . | . | 55.3 | 46.5
O=C(COc1ccccc1F)N1CCN(S(=O)(=O)/C=C/c2ccccc2)CC1 | - | - | - | - | 55.9 | -
O=[N+]([O-])c1ccccc1/C=C/C1Nc2cccc3cccc(c23)N1 | . | - | . | . | . | .
O=C1C=C(Nc2ccc(F)cc2)c2ccccc2C1=O | 87.1 | - | . | . | 40.2 | 38.5
COc1ccccc1N1CCN(C(=O)c2coc(=O)c(Br)c2)CC1 | - | - | - | - | 34.3 | -
COc1ccc(-c2cc(C(=O)O)c3c(C)nn(-c4ccccn4)c3n2)cc1 | - | - | - | - | - | .
Cc1cc(C(=O)CSc2nnc(N)s2)c(C)n1-c1c(C)n(C)n(-c2ccccc2)c1=O | - | - | - | - | - | .
C/C(C=NNC(=O)CSc1nnc(-c2ccccc2)n1-c1ccc(C)cc1)=C\c1ccco1 | . | - | . | . | . | .
C/C=C/c1ccc([C@H]2[C@@H](CN(CC(C)C)S(=O)(=O)c3ccccc3[N+](=O)[O-])N(C(=O)Nc3cccc(OC)c3)[C@H]2CO)cc1 | . | - | . | . | . | .
COC(=O)CSc1nnc([C@H](Cc2ccccc2)NC(=O)OC(C)(C)C)o1 | - | - | - | - | - | .
Cn1cccc1C(=O)N1CCN(S(=O)(=O)c2ccc(Cl)s2)CC1 | . | - | . | . | . | .
CCn1c(SCC(=O)NN=Cc2c[nH]c3ccccc23)nc2ccccc21 | . | - | . | . | . | .
NC(=O)[C@@H]1CCCN1C(=O)[C@@H](Cc1ccccc1)NC(=O)[C@H]1O[C@@H](n2ccc(=O)[nH]c2=O)[C@H](O)[C@@H]1O | . | - | . | . | . | .
CC(C)c1cccc(C(C)C)c1NC(=O)CN1C(=O)NC2(CCCCCCC2)C1=O | - | - | . | . | 18.1 | -
